A selection: hits, their analogues and other compounds. The true share with any hit is near 2%.
PPC-1+TRAIL kill: compounds killing PPC-1 cancer cells with TRAIL present (potentiator screen, no TRAIL-free arm); PPC-1 cells + TRAIL, ATPLite viability luminescence; cell killing (% activity), % at 4 µM or 5 µM; hit rate 0.41% among 220,000; AID 1443;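 active = cell killing above 50% in the first pass at 4 µM, then a duplicate retest at 5 µM averaging 50% or more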;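 note: plate controls were cells with TRAIL plus DMSO for no effect and medium-only wells lacking cells for full effect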
FLuc inhib CS: counter-screen for luciferase assay inhibitors: firefly luciferase inhibition; P08659; ATPLite firefly luciferase biochemical luminescence, 10 min; inhibition, % at 10 µM; hit rate 1.5% among 200,000; AID 1006;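 active = inhibition above about 50% when tested at 10 µM, limit read from the data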
Target sequence (P08659 whole entry, looked up): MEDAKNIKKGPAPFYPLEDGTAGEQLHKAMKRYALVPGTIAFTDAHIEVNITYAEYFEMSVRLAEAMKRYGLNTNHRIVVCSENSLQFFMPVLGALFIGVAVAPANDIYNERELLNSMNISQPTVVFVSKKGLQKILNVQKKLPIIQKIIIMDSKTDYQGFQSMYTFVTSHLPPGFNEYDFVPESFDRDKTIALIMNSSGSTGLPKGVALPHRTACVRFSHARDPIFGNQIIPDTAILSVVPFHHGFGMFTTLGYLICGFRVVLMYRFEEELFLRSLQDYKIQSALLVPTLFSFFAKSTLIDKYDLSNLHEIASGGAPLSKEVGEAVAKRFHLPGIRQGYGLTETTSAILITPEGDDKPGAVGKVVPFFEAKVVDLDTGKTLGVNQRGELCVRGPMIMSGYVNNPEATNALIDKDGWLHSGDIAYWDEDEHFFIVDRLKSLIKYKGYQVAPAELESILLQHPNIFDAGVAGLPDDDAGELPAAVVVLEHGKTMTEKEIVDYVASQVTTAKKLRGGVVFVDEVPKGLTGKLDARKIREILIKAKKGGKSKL
HSP90 inh: inhibitors of HSP90 luciferase refolding in rabbit reticulocyte lysate; inhibition, % at 5.6 µM; hit rate 0.91% among 290,000; luciferase refolding luminescence, 3 h; AID 1789;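 active = inhibition above the screen-wide mean plus 3 SD, computed separately per campaign, cut at about 16% in these data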;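 note: 0% = DMSO wells and 100% = 60 µM geldanamycin wells; inhibitors lower the luminescence because luciferase stays unfolded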
TRAIL sens C8: caspase-8 TRAIL sensitization | NB7+C8 cells + TRAIL, ATPlite viability luminescence | inhibition (viability loss, TRAIL sensitization), % at 10 µM | hit rate 1% among 360,000 | AID 624354;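 active = compounds causing at least 50% loss of cell viability in the single-dose screen, relative to plate controls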
FLuc stim CS: affects firefly luciferase, flagging false hits in luciferase stimulation screens; 200,000 tested, under 10 active; activation factor at 10 µM; ATPlite luciferase biochemical, luminescence, 10 min; 0 = ATP-free wells, 1 = DMSO control; P08659; AID 1027;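 active = luciferase activation factor, scaled between plate controls, of at least 2 with compound at 10 µM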
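System: cell-free luciferase reagent; medium: PBS as buffer for the ATP substrate; doses: test compounds dosed from 2 mM stocks in 100% DMSO; incubation: 10 min, room temperature; measured by: luminescence from luciferase reaction; read-out: luciferase activation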
HSP90 confirm: confirmation of HSP90 inhibitors; shares compounds with HSP90 inh; rabbit reticulocyte lysate, luciferase refolding luminescence, 3 h; inhibition, % at 5.9 µM; hit rate 64% among 2,300; AID 1846; in the data active = inhibition above about 18%;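 note: 0% = vehicle wells and 100% = reference inhibitor wells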
FLuc counter: firefly luciferase inhibition, HSP90 counter-screen | AID 1847 | inhibition, % at 5.9 µM | purified native firefly luciferase, luminescence | shares compounds with HSP90 inh | hit rate 48% among 2,300;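 active = inhibition above the mean inhibition of all tested sample wells plus 3 SD, cut at about 10% in these data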;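 note: 0% = DMSO with luciferase and 100% = wells lacking luciferase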
Numbers without * were called inactive; · = no result given; ! = repeats disagree.

SMILES	PPC-1+TRAIL kill	FLuc inhib CS	HSP90 inh	TRAIL sens C8	FLuc stim CS	HSP90 confirm	FLuc counter
Brc1ccc(-c2ccc(/C=N/Nc3nncc(-c4ccccc4)n3)o2)cc1	5	-3	1	20	1	·	·
Cc1ccc(NC(=O)CN2C(=O)S/C(=C\c3ccc(-c4cccc(C(=O)O)c4C)o3)C2=O)cc1	12	0	26*	·	1	24*	-6
Cn1c(SCC(=O)OC2CCCCC2)nnc1-c1ccco1	34	13	22*	-1	0.9	-11	-18
O=C(CNC(=O)c1cccc(F)c1)OCCOc1cccc(Cl)c1	·	·	·	0	·	·	·
CC1(C(=O)Nc2cccc3cccnc23)CCN1Cc1ccccc1OC(F)F (stereo unspecified)	·	·	·	17	·	·	·
O=[N+]([O-])c1ccc(NN=Cc2cccc3ccccc23)nc1	·	·	·	-2	·	·	·
O=C(CSCSCC(=O)Nc1ccc2c(c1)OCO2)Nc1ccc2c(c1)OCO2	17	12	-4	8	0.9	·	·
CC(C)N1C(=O)c2ccccc2NC(=O)C1C(=O)NCc1cccc(C(F)(F)F)c1 (stereo unspecified)	·	·	·	20	·	·	·
COc1ccc(CN(C)CCCn2cnc3c(OC)ncnc32)cc1OC	·	·	·	0	·	·	·
Cc1ccccc1CNC(=O)c1ccccc1C	-10	-4	3	9	1	·	·
C/C(=N\Nc1nc(C(=O)O)cs1)c1ccccc1	2	3	29*	·	1	-5	-7
Cc1ccc2cc(CCNC(=O)c3ccc(S(=O)(=O)N4CCCCC4)cc3)c(=O)[nH]c2c1	1	-1	35*	6	1	0	-4
CC1(C)OC(=O)C2=C(C[C@@H](C3CCCCC3)O[C@H]2c2ccc(F)cc2)O1	·	·	·	8	·	·	·
O=C(c1ccc(Br)c(S(=O)(=O)N2CCOCC2)c1)N1CCN(C/C=C/c2ccccc2)CC1	·	·	·	4	·	·	·
COc1ccc(CCN=Cc2c(C)[nH]n(-c3ccc([N+](=O)[O-])cc3)c2=O)cc1OC	16	-4	0	-7	1	·	·
COC(=O)c1c(N)sc(C(=O)NCCc2ccccc2)c1C	·	·	87*	75*	·	87*	82*
O=C(c1ccoc1)N1CCN(c2cc(-c3ccncc3)nc3cc(-c4cccc(Cl)c4)nn23)CC1	·	·	·	19	·	·	·
COc1ccc(-c2onc3ccc(C(=O)/C=C/N(C)C)cc23)cc1	·	·	31*	-17	·	2	1
CC1(C(=O)O)CCN1C(=O)COc1ccc(Cl)cc1 (stereo unspecified)	·	·	·	-6	·	·	·
COc1cccc(-c2sc3ccc(OC)cc3c2-c2cnc(N3CCOCC3)nc2)c1	·	·	·	-4	·	·	·
CCOc1ccc(N)c(SSc2cc(OCC)ccc2N)c1	·	·	30*	-15	·	41*	9.6*
Cc1cc(S(=O)(=O)NC2CC(C)(C)NC(C)(C)C2)c(Cl)cc1Cl	·	·	3	-4	·	·	·
Cc1cccc(C(=O)OCC(=O)c2ccc3c(c2)OCCO3)c1O	·	·	·	36	·	·	·
CCC(NC(=O)Cc1c(C)c2cc3c(cc2oc1=O)OC(C)(C)CC3)C(=O)O (stereo unspecified)	·	·	-3	0	·	·	·
O=S1(=O)N[C@H](Cc2ccccc2)COc2cccc(N3CCC[C@@H]3CO)c21	·	·	·	-12	·	·	·
SMILES	PPC-1+TRAIL kill	FLuc inhib CS	HSP90 inh	TRAIL sens C8	FLuc stim CS	HSP90 confirm	FLuc counter
CC(C)Oc1cccc(C(=O)NC(=S)Nc2ccccc2)c1	43	32	23*	12	0.7	20*	8
c1ccc(-c2cc3c(-n4cccc4)ncnc3o2)cc1	16	2	17*	8	1	-4	-16
O=C(O)c1ccccc1NC(=O)c1cc2ccccc2oc1=O	·	·	23*	4	·	2	-6
C#CCOCCOCCOCCNc1nc(N2CCN(C(=O)[C@H](CCCCN)n3cc([C@@H](N)C(C)CC)nn3)CC2)nc(N2CCN(C(=O)[C@H](Cc3cc4ccccc4[nH]3)n3cc([C@@H](N)CC(C)C)nn3)CC2)n1 (stereo partly specified)	2	0	21*	-11	1	2	-8
Cc1cc(C(=O)CSc2nnc3ccccn23)c(C)n1-c1ccccc1	33	75*	62*	53*	0.3	86*	79*
COc1ccc(-c2nsc3c(N4CCCC4)ncnc23)cc1	5	86*	29*	81*	0.1	60*	42*
Cn1c(NCc2ccccc2)nc2cc(-c3ccccc3)sc2c1=O	·	·	·	3	·	·	·
CC1(C(=O)NS(=O)(=O)c2ccc(Cl)s2)CCN1C(=O)c1ccccc1CCc1ccccc1 (stereo unspecified)	·	·	·	1	·	·	·
CN=C1S/C(=C\c2cc(C)n(-c3ccccc3F)c2C)C(=O)N1C	40	82*	49*	55*	0.2	65*	63*
Cc1cc(N=NC(=O)c2ccccc2O)c2ccccc2c1O	-7	49	-1	14	0.5	·	·
COc1cc2c(cc1OC)CN(C(=O)c1cc(S(=O)(=O)N3CCOCC3)c(Cl)cc1Cl)CC2	·	·	3	3	·	·	·
c1ccc(NNC2=NCCS2)cc1	·	·	19*	-10	·	14	-15
COc1ccc(Br)c(Cn2c(C)c(C(=O)NCc3ccc4c(c3)OCCO4)sc2=O)c1	·	·	·	-4	·	·	·
CCCn1c(N)c(C(=O)CSc2ncnc3sccc23)c(=O)n(C)c1=O	·	·	·	19	·	·	·
Cc1ccccc1NC(=S)Nc1cccc2cnccc12	23	-6	73*	3	1.1	-3	-7
O=C(CSc1ccccn1)Nc1ccc(NC(=O)CSc2ccccn2)cc1	8	-2	-2	-1	1	·	·
CCNC(=S)N/N=C/c1cn(Cc2ccc(F)cc2)c2ccccc12	-10	-6	2	11	1.1	·	·
O=C(O)c1ccc(COc2ccccc2Cl)cc1	21	3	-9	-12	1	·	·
Cc1[nH]n(-c2ccccc2)c(=O)c1C(c1ccccc1[N+](=O)[O-])C(C#N)C#N (stereo unspecified)	·	·	28*	-9	·	2	-4
N/C(=N\NC(=O)Nc1ccc(Cl)cc1)c1ccccn1	-6	·	24*	14	·	-4	-16
Cc1ccc(C(=O)Nc2cccc(NC(=O)c3cccnc3)c2)cc1	·	·	38*	-28	·	0	-7
O=C1C2CCCN2C(=S)N1c1ccccc1 (stereo unspecified)	·	·	49*	-2	·	-8	-14
COc1ccc(OC)c(/C=N/Nc2nncn2/N=C/c2cc(OC)ccc2OC)c1	12	4	42*	-14	1	-2	-12
O=C(Nc1nc2cc3c(cc2s1)OCCO3)c1ccco1	·	·	78*	88*	·	91*	89*
O=C(NC(=O)c1ccccc1)Nc1ccccc1	·	·	64*	54*	·	59*	47*
CC(C)(C)n1ncc2c(=O)n(CC(=O)OCc3ccccc3)cnc21	46	92*	84*	4	0.1	91*	89*
Cc1cccc(/C(N)=N/OC(=O)Cc2ccccc2)c1	13	12	-3	2	0.9	·	·
C[n+]1cccc(C2C(C#N)=C(N)Oc3c2ccc2ccccc32)c1 (stereo unspecified)	4	·	18*	19	·	-2	-14

From PubChem
